Experimental data of several laboratories.
Each line is one published result; the experiments were not run side by side.
Target: Mitogen-activated protein kinase 7 (MAPK7, Homo sapiens, UniProt Q13164)

| SMILES | effect on | mode | method | concentration | endpoint | value |
| --- | --- | --- | --- | --- | --- | --- |
| FC(F)(F)Oc1cccc(-c2cnc3ccc(-c4ccncc4)nn23)c1 | enzyme activity | inhibitor | radiometric | 1 µM | activity vs control | 51% |
| O=C(Nc1cnn(-c2csc(C(=O)NC3COC3)c2)c1)Nc1ccccc1Cl | enzyme activity | inhibitor | – | 5 µM | remaining activity | 119% |
| CC(C)(C)c1nc2c(s1)c1nc(N)ncc1c1ccc(NS(=O)(=O)c3c(F)cccc3F)c(F)c12 | enzyme activity | inhibitor | radiometric | 1 µM | remaining activity | 80% |
| CCCCNc1ncc2c(-c3ccc(F)cc3)nn(C[C@H]3CC[C@H](N)CC3)c2n1 | target engagement in cells | inhibitor | chemoproteomics | 20 mM | inhibition | 11% |
| Cn1cc(Cl)c2c(Oc3c(F)cc(Nc4cc(Cl)nc(N)n4)cc3F)ccnc21 | cell-free assay | – | competition with immobilised ligand | 0.1 µM | remaining binding | 100% |
| O=C(Nc1cnn(-c2csc(C(=O)NC3COC3)c2)c1)Nc1c(F)cccc1Cl | enzyme activity | inhibitor | – | 5 µM | remaining activity | 75.9% |
| CSc1cccnc1N1CCN(Cc2nc3ccccc3[nH]2)CC1 | cell-free assay | – | competition with immobilised ligand | 1 µM | remaining binding | 100% |
| Nc1ncnc2occ(-c3ccc(NC(=O)Nc4cc(C(F)(F)F)ccc4F)cc3)c12 | cell-free assay | inhibitor | – | 20 µM | remaining signal | 1.6% |
| CS(=O)(=O)N1CCCC(NC(=O)[C@H](CCC2CCCCC2)NC(=O)c2ccc(CNc3ncnc4c3nnn4-c3ccccc3)cc2)C1 (stereo partly drawn) | cell-free assay | – | competition with immobilised ligand | 0.1 µM | remaining binding | 94% |
| Cc1ccc(C(=O)Nc2ccc(CN3CCN(C)CC3)c(C(F)(F)F)c2)cc1C#Cc1cnc2cccnn12 | enzyme activity | inhibitor | – | 23.5 nM | remaining activity | 98% |
| Cc1nccc(COC(=O)N2C[C@@H]3[C@@H](CNC(=O)c4ccc5[nH]nnc5c4)[C@@H]3C2)n1 | cell-free assay | – | competition with immobilised ligand | 1 µM | remaining binding | 98% |
| COc1cc(Nc2cnc(C#N)c(O[C@H](C)CN(C)C)n2)ncc1-c1cnn(C)c1 | enzyme activity | inhibitor | radiometric | 1 µM | remaining activity | 86% |
